Experimental data as given in ChEMBL document CHEMBL3627671, “Novel derivatives of nitro-substituted salicylic acids: Synthesis, antimicrobial activity and cytotoxicity” (Bioorg Med Chem, 2015).
Values after ≈ are worked out from the molar mass of the structure shown.

How the values were obtained:
[1] = test system: Trichosporon asahii; test: Antifungal activity against Trichosporon asahii 1188 after 48 hrs by microdilution broth method; type: functional; conditions: Trichosporon asahii, 1188, 48 h
In short: (§1)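 CLSI M27-A3 broth microdilution in RPMI 1640 with glutamine, buffered to pH 7.0 with MOPS; DMSO diluent. Yeast inoculum 5 × 10^3 ± 0.2 CFU/mL. Moulds grown on Sabouraud agar 3–10 days before spore harvest, final inoculum 0.5-5 × 10^4 CFU/mL, checked in a Bürker chamber. Incubated dark, humid, 35 °C, read at 24 and 48 h visually and at 540 nm. MIC taken as ≥80% (yeasts) or ≥50% (filamentous) growth reduction versus control.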

[2] = test system: Trichosporon asahii; test: Antifungal activity against Trichosporon asahii 1188 after 24 hrs by microdilution broth method; type: functional; conditions: Trichosporon asahii, 1188, 24 h; in short: as §1
[3] = test system: Candida albicans; test: Antifungal activity against Candida albicans ATCC 44859 after 48 hrs by microdilution broth method; type: functional; conditions: ATCC 44859, 48 h; in short: as §1
[4] = test system: Aspergillus fumigatus; test: Antifungal activity against Aspergillus fumigatus 231 after 24 hrs by microdilution broth method; type: functional; conditions: Aspergillus fumigatus, 231, 24 h; in short: as §1
[5] = test system: Staphylococcus epidermidis; test: Antibacterial activity against Staphylococcus epidermidis H 6966/08 after 48 hrs by microdilution broth method; type: functional; conditions: H 6966/08, 48 h
In short: (§2)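 Mueller-Hinton broth microdilution (modified M07-A07), pH 7.4 (±0.2). Compounds dissolved in DMSO, tested at final 500 to 0.49 µmol/L. Inoculum in sterile water matched to 0.5 McFarland. Incubated in the dark, humid atmosphere, 35 °C, read at 24 and 48 h visually and at 540 nm. MIC taken as ≥95% growth reduction (IC95) versus control.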

[6] = test system: Pseudomonas aeruginosa; test: Antibacterial activity against Pseudomonas aeruginosa CCM 1961 after 24 hrs by microdilution broth method; type: functional; conditions: CCM 1961, 24 h; in short: as §2
[7] = test system: Mycobacterium avium; test: Antimycobacterial activity against Mycobacterium avium 330/80 after 14 days; type: functional; conditions: 330/80, 336 h
[8] = Selectivity index, ratio of CI50 for human HepG2 cells to MIC100 for Mycobacterium tuberculosis H37Rv 331/88
[9] = test system: Trichophyton mentagrophytes; test: Antifungal activity against Trichophyton mentagrophytes 445 after 24 hrs by microdilution broth method; type: functional; conditions: Trichophyton mentagrophytes, 445, 24 h
[10] = test system: Mycobacterium kansasii; test: Antimycobacterial activity against Mycobacterium kansasii 235/80 after 21 days; type: functional; conditions: 235/80, 504 h
In short: (§3)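 Šula's semisynthetic medium micromethod at 37 °C, read after 7, 14 and 21 days. The 1.0 McFarland suspension was diluted 10^-4. MIC determined. 6509/96 is a clinical isolate.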

[11] = test system: Klebsiella pneumoniae; test: Antibacterial activity against Klebsiella pneumoniae D 11750/08 after 24 hrs by microdilution broth method; type: functional; conditions: D 11750/08, 24 h; in short: as §2
[12] = test system: Klebsiella pneumoniae; test: Antibacterial activity against ESBL-positive Klebsiella pneumoniae J 14368/08 after 48 hrs by microdilution broth method; type: functional; conditions: J 14368/08, 48 h; in short: as §2
[13] = test system: Lichtheimia corymbifera; test: Antifungal activity against Absidia corymbifera 272 after 24 hrs by microdilution broth method; type: functional; conditions: Lichtheimia corymbifera, 272, 24 h; in short: as §1
[14] = test system: Nakaseomyces glabratus; test: Antifungal activity against Candida glabrata 20/I after 24 hrs by microdilution broth method; type: functional; in short: as §1
[15] = test system: Staphylococcus aureus; test: Antibacterial activity against Staphylococcus aureus CCM 4516/08 after 24 hrs by microdilution broth method; type: functional; conditions: CCM 4516/08, 24 h
[16] = test system: Nakaseomyces glabratus; test: Antifungal activity against Candida glabrata 20/I after 48 hrs by microdilution broth method; type: functional; in short: as §1
[17] = test system: Staphylococcus aureus; test: Antibacterial activity against methicillin-resistant Staphylococcus aureus H 5996/08 after 48 hrs by microdilution broth method; type: functional; conditions: H 5996/08, 48 h
[18] = test system: Candida albicans; test: Antifungal activity against Candida albicans ATCC 44859 after 24 hrs by microdilution broth method; type: functional; conditions: ATCC 44859, 24 h; in short: as §1
[19] = test system: Enterococcus sp.; test: Antibacterial activity against Enterococcus sp. J 14365/08 after 24 hrs by microdilution broth method; type: functional; conditions: J 14365/08, 24 h; in short: as §2
[20] = test system: Enterococcus sp.; test: Antibacterial activity against Enterococcus sp. J 14365/08 after 48 hrs by microdilution broth method; type: functional; conditions: J 14365/08, 48 h; in short: as §2
[21] = test system: Mycobacterium avium; test: Antimycobacterial activity against Mycobacterium avium 330/80 after 21 days; type: functional; conditions: 330/80, 504 h
[22] = test system: Aspergillus fumigatus; test: Antifungal activity against Aspergillus fumigatus 231 after 48 hrs by microdilution broth method; type: functional; conditions: Aspergillus fumigatus, 231, 48 h; in short: as §1
[23] = test system: Trichophyton mentagrophytes; test: Antifungal activity against Trichophyton mentagrophytes 445 after 48 hrs by microdilution broth method; type: functional; conditions: Trichophyton mentagrophytes, 445, 48 h
[24] = test system: Lichtheimia corymbifera; test: Antifungal activity against Absidia corymbifera 272 after 48 hrs by microdilution broth method; type: functional; conditions: Lichtheimia corymbifera, 272, 48 h; in short: as §1
[25] = test system: Pichia kudriavzevii; test: Antifungal activity against Candida krusei E28 after 48 hrs by microdilution broth method; type: functional; conditions: E28, 48 h; in short: as §1
[26] = test system: Mycobacterium tuberculosis; test: Antimycobacterial activity against Mycobacterium tuberculosis H37Rv 331/88 after 21 days; type: functional; conditions: H37Rv 331/88, 504 h
[27] = test system: Staphylococcus aureus; test: Antibacterial activity against methicillin-resistant Staphylococcus aureus H 5996/08 after 24 hrs by microdilution broth method; type: functional; conditions: H 5996/08, 24 h
[28] = test system: Mycobacterium kansasii; test: Antimycobacterial activity against Mycobacterium kansasii 235/80 after 7 days; type: functional; conditions: 235/80, 168 h; in short: as §3
[29] = test system: Mycobacterium kansasii; test: Antimycobacterial activity against Mycobacterium kansasii 6509/96 after 21 days; type: functional; conditions: 6509/96, 504 h; in short: as §3
[30] = test system: Pseudomonas aeruginosa; test: Antibacterial activity against Pseudomonas aeruginosa CCM 1961 after 48 hrs by microdilution broth method; type: functional; conditions: CCM 1961, 48 h; in short: as §2
[31] = test system: Escherichia coli; test: Antibacterial activity against Escherichia coli CCM4517 after 48 hrs by microdilution broth method; type: functional; conditions: CCM4517, 48 h; in short: as §2
[32] = test system: Mycobacterium kansasii; test: Antimycobacterial activity against Mycobacterium kansasii 6509/96 after 7 days; type: functional; conditions: 6509/96, 168 h; in short: as §3
[33] = test system: Pichia kudriavzevii; test: Antifungal activity against Candida krusei E28 after 24 hrs by microdilution broth method; type: functional; conditions: E28, 24 h; in short: as §1
[34] = test system: Mycobacterium kansasii; test: Antimycobacterial activity against Mycobacterium kansasii 235/80 after 14 days; type: functional; conditions: 235/80, 336 h; in short: as §3
[35] = test system: Escherichia coli; test: Antibacterial activity against Escherichia coli CCM4517 after 24 hrs by microdilution broth method; type: functional; conditions: CCM4517, 24 h; in short: as §2
[36] = test system: Staphylococcus aureus; test: Antibacterial activity against Staphylococcus aureus CCM 4516/08 after 48 hrs by microdilution broth method; type: functional; conditions: CCM 4516/08, 48 h
[37] = test system: Klebsiella pneumoniae; test: Antibacterial activity against Klebsiella pneumoniae D 11750/08 after 48 hrs by microdilution broth method; type: functional; conditions: D 11750/08, 48 h; in short: as §2
[38] = test system: HepG2; test: Cytotoxicity against human HepG2 cells after 24 hrs […]; type: cell-based; conditions: HepG2, 24 h
[39] = test system: Klebsiella pneumoniae; test: Antibacterial activity against ESBL-positive Klebsiella pneumoniae J 14368/08 after 24 hrs by microdilution broth method; type: functional; conditions: J 14368/08, 24 h; in short: as §2
[40] = test system: Mycobacterium tuberculosis; test: Antimycobacterial activity against Mycobacterium tuberculosis H37Rv 331/88 after 14 days; type: functional; conditions: H37Rv 331/88, 336 h
[41] = test system: Mycobacterium kansasii; test: Antimycobacterial activity against Mycobacterium kansasii 6509/96 after 14 days; type: functional; conditions: 6509/96, 336 h; in short: as §3
[42] = test system: Candida tropicalis; test: Antifungal activity against Candida tropicalis 156 after 48 hrs by microdilution broth method; type: functional; conditions: Candida tropicalis, 156, 48 h; in short: as §1
[43] = test system: Staphylococcus epidermidis; test: Antibacterial activity against Staphylococcus epidermidis H 6966/08 after 24 hrs by microdilution broth method; type: functional; conditions: H 6966/08, 24 h; in short: as §2
[44] = test system: Candida tropicalis; test: Antifungal activity against Candida tropicalis 156 after 24 hrs by microdilution broth method; type: functional; conditions: Candida tropicalis, 156, 24 h; in short: as §1

`O=C(Nc1ccc(C(F)(F)F)cc1)c1cc([N+](=O)[O-])ccc1O` gave an MIC [1] of 500 µM (≈ 163 µg/mL), an MIC [2] of 500 µM (≈ 163 µg/mL) and an MIC [3] of over 500 µM. The MIC [4] was 500 µM (≈ 163 µg/mL), the MIC [5] was 15.6 µM (≈ 5.1 µg/mL) and the MIC [6] was over 500 µM. The MIC [7] was 62.5 µM (≈ 20.4 µg/mL), the “Selectivity Index” value [8] was 0.438 and the MIC [9] was 500 µM (≈ 163 µg/mL). For the same compound, the MIC [10] was 32 µM (≈ 10.4 µg/mL), the MIC [11] was over 500 µM and the MIC [12] was over 500 µM. For the same compound, the MIC [13] was 500 µM (≈ 163 µg/mL), the MIC [14] was over 500 µM and the MIC [15] was 31.2 µM (≈ 10.2 µg/mL). It also gave an MIC [16] of over 500 µM, an MIC [17] of 31.2 µM (≈ 10.2 µg/mL) and an MIC [18] of over 500 µM. For the same compound, the MIC [19] was over 500 µM, the MIC [20] was over 500 µM and the MIC [21] was 62.5 µM (≈ 20.4 µg/mL). For the same compound, the MIC [22] was 500 µM (≈ 163 µg/mL), the MIC [23] was 500 µM (≈ 163 µg/mL) and the MIC [24] was 500 µM (≈ 163 µg/mL). The MIC [25] was over 500 µM, the MIC [26] was 8 µM (≈ 2.61 µg/mL) and the MIC [27] was 31.2 µM (≈ 10.2 µg/mL). The MIC [28] was 8 µM (≈ 2.61 µg/mL), the MIC [29] was 32 µM (≈ 10.4 µg/mL) and the MIC [30] was over 500 µM. For the same compound, the MIC [31] was over 500 µM, the MIC [32] was 16 µM (≈ 5.22 µg/mL) and the MIC [33] was over 500 µM. The MIC [34] was 16 µM (≈ 5.22 µg/mL), the MIC [35] was over 500 µM and the MIC [36] was 31.2 µM (≈ 10.2 µg/mL). The MIC [37] was over 500 µM, the IC50 [38] was 3.5 µM and the MIC [39] was over 500 µM. The MIC [40] was 8 µM (≈ 2.61 µg/mL), the MIC [41] was 32 µM (≈ 10.4 µg/mL) and the MIC [42] was over 500 µM. The MIC [43] was 15.6 µM (≈ 5.1 µg/mL) and the MIC [44] was over 500 µM.
